Laboratory results as given in ChEMBL document CHEMBL1122897, “Tetracyclic pyridazines as potential psychopharmacological agents” (J Med Chem, 1985).

Experiments:
Format in all cases: functional
Mus musculus [1] = species on record: Mus musculus; assay: In vitro activity for the ability to inhibit the uptake of Norepinephrine into mouse cortical slices; value ranges from 2.2-5.5
Summary of the method: (§1)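 Slices (60 mg cortical, 20 mg striatal) from untreated white mice (18–22 g) incubated with test compound, 0.2 nmol [3H]NE and 0.2 nmol [14C]-5-HT simultaneously, 0.48 μmol pargyline, 11 μmol glucose in 2.0 mL Krebs-Henseleit pH 7.4, 5 min under O2 with 6.5% CO2. 3H and 14C counted separately by liquid scintillation; active uptake = portion blocked by 3 × 10^-4 M cocaine.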

Mus musculus [2] = assay: Ability to inhibit the uptake of Norepinephrine into mouse cortical slices 1 hour after intraperitoneal injection ex vivo at a dose of >128
Summary of the method: (§2)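 Ex vivo: white mice (18–22 g), four per dose, given test drug intraperitoneally; 1 h later cerebral cortical plus striatal slices incubated 5 min with 0.2 nmol [3H]NE and 0.2 nmol [14C]-5-HT, pargyline, glucose in Krebs-Henseleit buffer pH 7.4 under O2/6.5% CO2. Dual-channel scintillation counting of dissolved slices; active uptake defined as cocaine (3 × 10^-4 M)-inhibitable.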

Mus musculus [3] = species on record: Mus musculus; assay: In vitro activity for the ability to inhibit the uptake of Serotonin into mouse cortical slices; value ranges from 2.6-6.7; summary of the method: as §1
Mus musculus [4] = assay: Ability to inhibit the uptake of Serotonin into mouse cortical slices 1 hour after intraperitoneal injection ex vivo at a dose of >128; summary of the method: as §2
Mus musculus [5] = assay: Ability to inhibit the uptake of Serotonin into mouse cortical slices 1 hour after intraperitoneal injection ex vivo value ranges from 27-224; conditions: ip; summary of the method: as §2
Mus musculus [6] = species on record: Mus musculus; assay: In vitro activity for the ability to inhibit the uptake of Serotonin into mouse cortical slices; value ranges from 0.8-3.0; summary of the method: as §1
Mus musculus [7] = assay: Ability to inhibit the uptake of Norepinephrine into mouse cortical slices 1 hour after intraperitoneal injection ex vivo; value ranges from […]; conditions: ip; summary of the method: as §2
Mus musculus [8] = species on record: Mus musculus; assay: In vitro activity for the ability to inhibit the uptake of Norepinephrine into mouse cortical slices; value ranges from 1.1-4.4; summary of the method: as §1
Mus musculus [9] = species on record: Mus musculus; assay: In vitro activity for the ability to inhibit the uptake of Serotonin into mouse cortical slices; value ranges from 0.3-1.0; summary of the method: as §1
Mus musculus [10] = assay: Ability to inhibit the uptake of Serotonin into mouse cortical slices 1 hour after intraperitoneal injection ex vivo at concentration of 102 uM/Kg; summary of the method: as §2
Mus musculus [11] = species on record: Mus musculus; assay: In vitro activity for the ability to inhibit the uptake of Norepinephrine into mouse cortical slices at a dose of >25; summary of the method: as §1
Mus musculus [12] = assay: Ability to inhibit the uptake of Norepinephrine into mouse cortical slices 1 hour after intraperitoneal injection ex vivo at a dose of 102; summary of the method: as §2
Mus musculus [13] = assay: Ability to inhibit the uptake of Serotonin into mouse cortical slices 1 hour after intraperitoneal injection ex vivo at a dose > 106; summary of the method: as §2
Mus musculus [14] = assay: Ability to inhibit the uptake of Norepinephrine into mouse cortical slices 1 hour after intraperitoneal injection ex vivo at a dose of >106; summary of the method: as §2
Mus musculus [15] = species on record: Mus musculus; assay: In vitro activity for the ability to inhibit the uptake of Norepinephrine into mouse cortical slices Value ranges from […]; summary of the method: as §1
Mus musculus [16] = species on record: Mus musculus; assay: In vitro activity for the ability to inhibit the uptake of Serotonin into mouse cortical slices at a dose of 27; summary of the method: as §1
Mus musculus [17] = assay: Ability to inhibit the uptake of Serotonin into mouse cortical slices 1 hour after intraperitoneal injection ex vivo at a dose of >117; summary of the method: as §2
Mus musculus [18] = species on record: Mus musculus; assay: In vitro activity for the ability to inhibit the uptake of Norepinephrine into mouse cortical slices; value ranges from 2.3-7.0; summary of the method: as §1
Mus musculus [19] = species on record: Mus musculus; assay: In vitro activity for the ability to inhibit the uptake of Serotonin into mouse cortical slices; value ranges from […]; summary of the method: as §1
Mus musculus [20] = assay: Ability to inhibit the uptake of Norepinephrine into mouse cortical slices 1 hour after intraperitoneal injection ex vivo at a dose of >117; summary of the method: as §2
Mus musculus [21] = species on record: Mus musculus; assay: In vitro activity for the ability to inhibit the uptake of Serotonin into mouse cortical slices; value ranges from 2.0-6.4; summary of the method: as §1
Mus musculus [22] = species on record: Mus musculus; assay: In vitro activity for the ability to inhibit the uptake of Norepinephrine into mouse cortical slices; value ranges from 0.2-1.0; summary of the method: as §1
Mus musculus [23] = assay: Ability to inhibit the uptake of Norepinephrine into mouse cortical slices 1 hour after intraperitoneal injection ex vivo; value ranges from 11-23; conditions: ip; summary of the method: as §2
Mus musculus [24] = assay: Ability to inhibit the uptake of Serotonin into mouse cortical slices 1 hour after intraperitoneal injection ex vivo; conditions: ip; summary of the method: as §2
Mus musculus [25] = species on record: Mus musculus; assay: (§3) In vitro activity for the ability to inhibit the uptake of Serotonin into mouse cortical slices.; conditions: read-out: ED50 (the source's name)
Summary of the method: (§4)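 Slices from untreated white mice (18–22 g), four animals per dose: 60 mg cortical plus 20 mg striatal, with test compound in the bath. Simultaneous uptake of [3H]NE and [14C]-5-HT (0.2 nmol each), with 0.48 μmol pargyline and 11 μmol glucose in 2.0 mL Krebs-Henseleit buffer, pH 7.4. Incubation 5 min under O2/6.5% CO2. Separate 3H and 14C channels; active uptake is the portion inhibited by 3 × 10^-4 M cocaine.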

Mus musculus [26] = assay: Ability to inhibit the uptake of Norepinephrine into mouse cortical slices 1 hour after intraperitoneal injection ex vivo; conditions: ip
Mus musculus [27] = species on record: Mus musculus; assay: (§5) In vitro activity for the ability to inhibit the uptake of Norepinephrine into mouse cortical slices.; conditions: read-out: ED50 (the source's name); summary of the method: as §4
Mus musculus [28] = species on record: Mus musculus; assay: as §3; summary of the method: as §1
Mus musculus [29] = species on record: Mus musculus; assay: as §5; summary of the method: as §1

CN(C)CCc1nnc2ccccc2c1-c1cccc(Cl)c1
EC50 (Mus musculus [1]): 3.5 µM
Inhibition (Mus musculus [2]): 49%
EC50 (Mus musculus [3]): 4.2 µM
Inhibition (Mus musculus [4]): 42%

CN(C)CC/C=C1\c2ccccc2CCc2cccc(N)c21
ED50 (Mus musculus [5]): 55 µmol/kg
EC50 (Mus musculus [6]): 1.6 µM
ED50 (Mus musculus [7]): 15 µmol/kg
EC50 (Mus musculus [8]): 2.2 µM

CN(C)CC/C=C(\c1cccc(Cl)c1)c1ccccc1N
EC50 (Mus musculus [9]): 0.5 µM
Inhibition (Mus musculus [10]): 55%
Inhibition (Mus musculus [11]): 37%
Inhibition (Mus musculus [12]): 33%

CN(C)CCc1nnc2cccc3c2c1-c1ccccc1CC3
Inhibition (Mus musculus [13]): 11%
Inhibition (Mus musculus [14]): 13%
EC50 (Mus musculus [15]): 6.6 µM
Inhibition (Mus musculus [16]): 46%

CN(C)CCc1nnc2cccc3c2c1-c1cc(Cl)ccc1S3
Inhibition (Mus musculus [17]): 16%
EC50 (Mus musculus [18]): 3.8 µM
EC50 (Mus musculus [19]): 7.3 µM
Inhibition (Mus musculus [20]): 27%

CN(C)CC/C=C1\c2cc(Cl)ccc2Sc2cccc(N)c21
EC50 (Mus musculus [21]): 3.5 µM
EC50 (Mus musculus [22]): 0.7 µM
ED50 (Mus musculus [23]): 16 µmol/kg
ED50 (Mus musculus [24]): > 99 µmol/kg

CN(C)CCC=C1c2ccccc2CCc2ccccc21 [AMITRIPTYLINE]
EC50 (Mus musculus [25]): 2.9 µM
ED50 (Mus musculus [26]): 144 µmol/kg
EC50 (Mus musculus [27]): 5.4 µM
ED50 (Mus musculus [24]): > 144 µmol/kg

CNCCCN1c2ccccc2CCc2ccccc21 [DESIPRAMINE]
EC50 (Mus musculus [28]): 12 µM
EC50 (Mus musculus [29]): 0.07 µM
ED50 (Mus musculus [24]): > 132 µmol/kg

CN(C)CCCN1c2ccccc2CCc2ccccc21 [IMIPRAMINE]
EC50 (Mus musculus [28]): 0.3 µM
EC50 (Mus musculus [29]): 1.3 µM
ED50 (Mus musculus [26]): 63 µmol/kg
ED50 (Mus musculus [24]): 126 µmol/kg
